Test results reported in ChEMBL document CHEMBL5500359, “Identification of a new bisindolinone arresting IGROV1 cells proliferation” (Eur J Med Chem, 2024).
Active and inactive are the calls of the source. The rule behind the calls is not given here.

Columns and labels:
[1] = system: Breast cancer cell line; assay: Cell growth inhibition of human Breast cancer cells incubated for 48 hrs by SRB assay; format: functional; conditions: read-out: LC50 (the source's name)
How it was run: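 NCI DTP five-concentration screen. Cells were seeded at 5 × 10³–4 × 10⁴ cells/well, depending on the line. Compounds were diluted in fresh medium and added at scalar concentrations over 0–1000 µM or 0–100 µM. After 48 h the cells were fixed in situ, stained with sulforhodamine B, and optical density was read. GI50, TGI and LC50 were derived by NCI procedures, and the panel mean is the mean graph midpoint.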

[2] = system: IGROV-1; assay: Downregulation of RAD51 mRNA level in human IGROV-1 cells at 5 uM pretreated for 24 hrs followed by UV exposure for 6 hrs by qRT-PCR analysis; format: functional, cell-based; conditions: time 30.0 hrs
How it was run: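 IGROV1 pretreated 24 h with 5 μM then UV-irradiated (7.5 W lamp, 3 min); CCND1 and RAD51 mRNA by qRT-PCR after column RNA extraction and reverse transcription, fold change versus vehicle; at least triplicate, Student's t-test.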

[3] = system: IGROV-1; assay: Effect on p21 mRNA level in human IGROV-1 cells at 5 uM incubated for 6 hrs by RT-PCR analysis; format: functional, cell-based
How it was run: (§1)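 IGROV1 given 5 μM versus vehicle; RNA extracted by spin column, reverse transcribed, CCND1, CDKN1A and ITAG5 transcripts quantified by qRT-PCR as fold change versus vehicle; at least triplicate, Student's t-test, p<0.05.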

[4] = Upregulation of histone H4 acetylation in human IGROV-1 cells incubated for 6 hrs by Western blot analysis relative to control; format: functional
How it was run: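 IGROV1 seeded 1.5×10^4 cells/cm², after 48 h exposed 6 h to 5 μM final; histones acid-extracted (0.4 N H2SO4) from nuclei isolated with 10 mM butyrate washes, acetone-precipitated, 15% SDS-PAGE, blotted with anti-acetyl-lysine; densitometry normalized to histone H1, percent of vehicle, mean ± SD of three experiments.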

[5] = system: IGROV-1; assay: Effect on directionality of human IGROV-1 cells at 5 uM incubated for 24 hrs; format: functional, cell-based
How it was run: (§2)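 Livecyte quantitative phase imaging, label-free single-cell tracking; IGROV1 seeded 4×10^3/well, treated after 24 h with 5 μM in six replicates; frames every 60 min for 2 days, 10× objective, 37 °C, 5% CO2. Each cell tracked for displacement, instantaneous velocity and directionality.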

[6] = system: Breast cancer cell line; assay: Cytostatic activity against human Breast cancer cells incubated for 48 hrs by SRB assay; format: functional
How it was run: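 NCI-60 five-concentration screen: lines seeded 5×10^3–4×10^4 cells/well depending on line; compound diluted in fresh medium at scalar concentrations 0–100 or 0–1000 μM; 48 h exposure, in situ fixation, sulforhodamine B protein staining, optical density read; GI50, TGI and LC50 per NCI procedures; panel mean = mean graph midpoint.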

[7] = system: IGROV-1; assay: Downregulation of CCND1 level in human IGROV-1 cells at 5 uM incubated for 6 hrs by Western blot analysis; format: functional, cell-based
How it was run: (§3)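 IGROV1 exposed to 5 μM; RIPA lysates at 4 °C, protein quantified, SDS-PAGE (12.5% or 7.5%), nitrocellulose blot probed overnight at 4 °C for cyclin D1 or α5 integrin subunit; densitometry normalized to α-tubulin, percent of vehicle, mean ± SD of three experiments.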

[8] = system: IGROV-1; assay: Anti-motility activity in human IGROV-1 cells assessed as decrease in cell displacement at 5 uM incubated for 24 hrs; format: functional, cell-based; how it was run: as §2
[9] = system: IGROV-1; assay: Anti-motility activity in human IGROV-1 cells assessed as decrease in cell velocity at 5 uM incubated for 24 hrs; format: functional, cell-based; how it was run: as §2
[10] = system: IGROV-1; assay: Induction of DNA damage in human IGROV-1 cells assessed as increase in gamma-H2AX phosphorylation at 5 uM pretreated for 24 hrs followed by UV exposure for 6 hrs by Western blot analysis; format: functional, cell-based; conditions: time 30.0 hrs
How it was run: (§4)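 IGROV1 pretreated 24 h with 5 μM, then UV-irradiated with a 7.5 W lamp for 3 min; UV alone as positive control. Cyclin D1 and RAD51 by RIPA-lysate Western blot normalized to α-tubulin; γH2AX by acid-extracted histone blot normalized to H1; percent of vehicle, mean ± SD, three experiments.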

[11] = system: IGROV-1; assay: Downregulation of ITAG5 level in human IGROV-1 cells at 5 uM incubated for 6 hrs by Western blot analysis; format: functional, cell-based; how it was run: as §3
[12] = system: HDFa (Homo sapiens); assay: Antiproliferative activity against human HDFa cells assessed as doubling time at 5 uM measured after 48 hrs (reference value: 35 hrs)
[13] = system: IGROV-1; assay: Downregulation of RAD51 level in human IGROV-1 cells at 5 uM pretreated for 24 hrs followed by UV exposure for 6 hrs by Western blot analysis; format: functional, cell-based; conditions: time 30.0 hrs; how it was run: as §4
[14] = Cytotoxicity against human HDFa cells assessed as reduction in cell viability incubated for 24 hrs by MTT assay; format: toxicity, cell-based
How it was run: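 IGROV1 and HDFa in RPMI 1640 + 10% FCS, 2 mM glutamine, 37 °C, 5% CO2; seeded 1.5×10^4/well, after 24 h exposed 24 h to 0.010–500 μM (DMSO ≤0.1%). MTT 0.2 mg/mL in PBS 2 h at 37 °C, absorbance 570 nm; IC50 from dose-response, three independent experiments each in triplicate; SI = HDFa IC50/IGROV1 IC50.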

[15] = system: IGROV-1; assay: Downregulation of ITAG5 mRNA level in human IGROV-1 cells at 5 uM incubated for 6 hrs by RT-PCR analysis; format: functional, cell-based; how it was run: as §1

CC(C)(C)c1cc(/C=C2/C(=O)Nc3cc(Cl)ccc32)c(O)c(/C=C2/C(=O)Nc3cc(Cl)ccc32)c1
CC50 [1]: 2.95 µM | Activity [2]: Active | Activity [3]: inactive | Activity [4]: 68.5% | Activity [5]: inactive | TGI [6]: 13.2 µM | Activity [7]: Active | Activity [8]: Active | Activity [9]: Active | Activity [10]: Active | Activity [11]: Active | Time [12]: 56 h | Activity [13]: Active | IC50 at 24 h [14]: 21.9 µM | Activity [15]: Active
